The values that follow come from PubChem BioAssay.

Assay [1] in a line: hit retest on RPL19A-GFP reporter strain – cell-based, S. cerevisiae, flow cytometry, cherry picks, mother/daughter gates, confirmation (AID 2270;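 active = GFP response below 50% of the DMSO control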). Particulars: 3 h, at 10 µM, stronger effect = lower value, 100 = same GFP as DMSO wells.
A short description of assay [2]: yeast TOR pathway reporter LAP4-GFP change – cell-based, cherry picks, flow cytometry, mother/daughter gates, confirmation (AID 2271;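 active = GFP response above 150% of the DMSO control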;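 also: ratio of sample to DMSO plate mean so 100% equals DMSO level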). Particulars: S. cerevisiae LAP4-GFP strain, 3 h, at 10 µM, stronger effect = higher value, 100 means same as DMSO control. In outline:
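Test system: GFP-fusion yeast strain / Amount: 0.2 OD600 cells / Buffer or medium: SC medium / Dosing: 10 µM single dose / Incubation: compound exposure 3 h at 30 °C, end-over-end rotation / Detection: HT flow cytometry, GFP fluorescence channel / Evaluation: median GFP fluorescence as percent of plate-mean DMSO wells / Control set: DMSO-only negative wells, rapamycin 400 ng/mL positive wells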

Assay [3] in a line: TOR pathway reporter MEP2-GFP, retest of hits – S. cerevisiae, flow cytometry GFP, cherry picks, confirmation (AID 2272;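 active = GFP response above 150% of the DMSO control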;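 also: ratio of well signal to plate DMSO mean so 100% equals DMSO level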). The note with it: S. cerevisiae MEP2-GFP strain, 3 h, at 10 µM, stronger effect = higher value.
Assay [4] in a line: yeast AGP1-GFP fluorescence change, single-dose – cell-based, flow cytometry, S. cerevisiae, cherry picks, confirmation (AID 2273).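 Also: median GFP channel fluorescence over the whole cell population gate.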 Particulars: S. cerevisiae AGP1-GFP strain, 3 h, at 10 µM.
The nature of assay [5]: TOR pathway CIT2 reporter hit retest – S. cerevisiae, GFP fusion, cherry picks, mother/daughter gates, confirmation (AID 2274). The note with it: S. cerevisiae CIT2-GFP strain, flow cytometry, 3 h, at 10 µM, stronger effect = higher value.
[6] abbreviates: measured here: daughter cell gate.
Where [7] appears, read: measured here: mother cell gate.
The mark [8] stands for this setting: measured here: daughter cell gate response.
[9] abbreviates: measured here: mother cell gate response.

SMILES strings stand for the structures. Activity calls are given as the source filed them.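 The calls were made as follows, unless noted: active = GFP response above 150% of the DMSO level; inconclusive = fewer than 70 events counted for a yeast strain; inactive = the rest.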

Consider `N#C/C(=C\c1c(N2CCN(c3ccccc3)CC2)nc2ccccn2c1=O)C(N)=O`, for which the GFP response vs DMSO in assay [1] was 104% (inactive); in assay [1] (setting [6]), 99.1%; in assay [1] (setting [7]) it was 99.3%; in assay [3] it was 105% (inactive). The GFP response relative to DMSO in assay [2] is 97% (inactive); in assay [2] (setting [8]) it was 97.5%; in assay [2] (setting [9]), 98.4%. Also, the GFP response, % of DMSO in assay [4] is 106% (inactive); in assay [5] it was 98.8% (inactive); in assay [5] (setting [6]) it was 99.2%; in assay [5] (setting [7]) it was 88.2%.

Regarding `CS(=O)(=O)N1N=C(c2ccc3nccnc3c2)CC1c1ccccc1` (stereo not drawn), the GFP response vs DMSO in assay [1] is 99.8% (inactive); in assay [1] (setting [6]), 102%; in assay [1] (setting [7]) it was 98.2%; in assay [3], 101% (inactive). Moreover, the GFP response relative to DMSO is 100% (inactive) in assay [2], 102% in assay [2] (setting [8]) and 99.5% in assay [2] (setting [9]). Moreover, the GFP response, % of DMSO in assay [4] was 98.4% (inactive); in assay [5], 103% (inactive); in assay [5] (setting [6]), 103%; in assay [5] (setting [7]) it was 102%.

Take `COc1ccc(N(CC(=O)N/N=C/c2cc(OC)ccc2OC)S(=O)(=O)c2ccccc2)cc1`: the GFP response vs DMSO in assay [1] is 96% (inactive); in assay [1] (setting [6]), 97.4%; in assay [1] (setting [7]) it was 86.9%; in assay [3], 96.2% (inactive). Moreover, the GFP response relative to DMSO in assay [2] was 92.8% (inactive); in assay [2] (setting [8]), 96%; in assay [2] (setting [9]) it was 92.9%. The GFP response, % of DMSO in assay [4] was 99.1% (inactive); in assay [5] it was 99.7% (inactive); in assay [5] (setting [6]), 101%; in assay [5] (setting [7]), 99.7%.

Take `COc1ccc(CN2CCN(c3ncccn3)CC2)c(C)c1C`: the GFP response vs DMSO is 96.2% (inactive) in assay [1], 98.1% in assay [1] (setting [6]), 95.2% in assay [1] (setting [7]) and 99.3% (inactive) in assay [3]. For the same compound, the GFP response relative to DMSO in assay [2] was 100% (inactive); in assay [2] (setting [8]), 101%; in assay [2] (setting [9]), 100%. The GFP response, % of DMSO in assay [4] was 100% (inactive); in assay [5], 100% (inactive); in assay [5] (setting [6]) it was 101%; in assay [5] (setting [7]) it was 102%.

On to `COc1ccc(N2C(=O)C(Cl)=C(N(CCO)Cc3ccccc3)C2=O)cc1`, for which the GFP response vs DMSO in assay [1] is 101% (inactive); in assay [1] (setting [6]) it was 99.1%; in assay [1] (setting [7]), 102%; in assay [3], 101% (inactive). Also, the GFP response relative to DMSO in assay [2] was 98.2% (inactive); in assay [2] (setting [8]), 99.1%; in assay [2] (setting [9]) it was 99.4%. In addition, the GFP response, % of DMSO in assay [4] is 102% (inactive); in assay [5] it was 100% (inactive); in assay [5] (setting [6]) it was 101%; in assay [5] (setting [7]) it was 99.3%.

As for `OCC[n+]1ccc(/C=C/c2c[nH]c3ccccc23)cc1`, the GFP response vs DMSO in assay [1] is 108% (inactive); in assay [1] (setting [6]), 106%; in assay [1] (setting [7]), 108%; in assay [3], 164% (inactive). Further, the GFP response relative to DMSO was 140% (inactive) in assay [2], 143% in assay [2] (setting [8]) and 141% in assay [2] (setting [9]). Besides, the GFP response, % of DMSO in assay [4] is 104% (inactive); in assay [5], 141% (inactive); in assay [5] (setting [6]), 142%; in assay [5] (setting [7]) it was 143%.

As to `O=S(=O)(c1ccc(Cl)cc1)c1ccccn1`, the GFP response vs DMSO in assay [1] is 96.2% (inactive); in assay [1] (setting [6]) it was 96.4%; in assay [1] (setting [7]) it was 95.8%; in assay [3] it was 101% (inactive). Moreover, the GFP response relative to DMSO in assay [2] was 94.1% (inactive); in assay [2] (setting [8]), 96%; in assay [2] (setting [9]) it was 93.4%. Besides, the GFP response, % of DMSO in assay [4] is 98.2% (inactive); in assay [5] it was 103% (inactive); in assay [5] (setting [6]), 101%; in assay [5] (setting [7]), 105%.

For `Cc1ccc(S(=O)(=O)N2C3C=CC(C3)C2C(=O)O)cc1` (stereo not drawn), the GFP response vs DMSO in assay [1] is 96% (inactive); in assay [1] (setting [6]) it was 97.6%; in assay [1] (setting [7]), 95.2%; in assay [3] it was 106% (inactive). The GFP response relative to DMSO is 95.3% (inactive) in assay [2], 96% in assay [2] (setting [8]) and 94.4% in assay [2] (setting [9]). Besides, the GFP response, % of DMSO in assay [4] was 98.4% (inactive); in assay [5], 97.2% (inactive); in assay [5] (setting [6]), 97.6%; in assay [5] (setting [7]), 98.2%.

Take `CCOc1ccc(/C=C2\N=C(c3cccs3)OC2=O)cc1OC`: the GFP response vs DMSO in assay [1] was 95% (inactive); in assay [1] (setting [6]) it was 95.2%; in assay [1] (setting [7]), 93.9%; in assay [3], 101% (inactive). Further, the GFP response relative to DMSO in assay [2] is 98.2% (inactive); in assay [2] (setting [8]), 97.5%; in assay [2] (setting [9]) it was 99.4%. Besides, the GFP response, % of DMSO was 94.5% (inactive) in assay [4], 97.3% (inactive) in assay [5], 95.6% in assay [5] (setting [6]) and 98.1% in assay [5] (setting [7]).

As for `COc1ccc(N2C(=O)CC(Sc3nccc(C)n3)C2=O)cc1` (stereo not drawn), the GFP response vs DMSO in assay [1] was 97.2% (inactive); in assay [1] (setting [6]), 98%; in assay [1] (setting [7]), 96.5%; in assay [3], 104% (inactive). In addition, the GFP response relative to DMSO in assay [2] is 98.8% (inactive); in assay [2] (setting [8]), 101%; in assay [2] (setting [9]), 98.5%. In addition, the GFP response, % of DMSO was 107% (inactive) in assay [4], 99.3% (inactive) in assay [5], 96.4% in assay [5] (setting [6]) and 100% in assay [5] (setting [7]).

As to `COc1cccc(-c2noc(-c3cccnc3)n2)c1`, the GFP response vs DMSO in assay [1] is 97.2% (inactive); in assay [1] (setting [6]), 97.1%; in assay [1] (setting [7]), 96.3%; in assay [3], 101% (inactive). For the same compound, the GFP response relative to DMSO in assay [2] is 102% (inactive); in assay [2] (setting [8]), 102%; in assay [2] (setting [9]) it was 100%. Besides, the GFP response, % of DMSO was 97.3% (inactive) in assay [4], 103% (inactive) in assay [5], 105% in assay [5] (setting [6]) and 102% in assay [5] (setting [7]).

On to `COc1cc(NC(=O)c2cccc(C)c2)ccc1NC(=O)c1cc2ccccc2o1`, for which the GFP response vs DMSO in assay [1] was 102% (inactive); in assay [1] (setting [6]), 103%; in assay [1] (setting [7]), 102%; in assay [3], 99% (inactive). Moreover, the GFP response relative to DMSO in assay [2] is 103% (inactive); in assay [2] (setting [8]), 102%; in assay [2] (setting [9]), 103%. For the same compound, the GFP response, % of DMSO in assay [4] was 104% (inactive); in assay [5], 103% (inactive); in assay [5] (setting [6]), 106%; in assay [5] (setting [7]) it was 103%.

With `CCOC(=O)CS(=O)(=O)c1nc(-c2ccc(F)cc2)cc(C(F)(F)F)n1`, the GFP response vs DMSO in assay [1] was 109% (inactive); in assay [1] (setting [6]) it was 113%; in assay [1] (setting [7]), 102%; in assay [3], 113% (inactive). Moreover, the GFP response relative to DMSO in assay [2] was 170% (active); in assay [2] (setting [8]) it was 170%; in assay [2] (setting [9]), 165%. Also, the GFP response, % of DMSO was 108% (inactive) in assay [4], 116% (inactive) in assay [5], 123% in assay [5] (setting [6]) and 106% in assay [5] (setting [7]).
